Active and inactive are the calls of the source.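 Rule for the calls: active = inhibition of 30% or more at any tested concentration; inactive = the rest.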
Target: M17 leucyl aminopeptidase (Plasmodium falciparum 3D7)
Experiment: PfM17LAP leucine aminopeptidase inhibitors, dose response, counter-screen for PfM18AAP inhibitor project, biochemical, QFRET (AID 588679)
Conditions: recombinant PfM17LAP, H-Leu-NHMec fluorogenic cleavage
How it was run: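 Test system: purified recombinant Plasmodium falciparum M17 leucine aminopeptidase. Input: enzyme at 5 µg/mL final. Probe or stimulus: H-Leu-NHMec, 0.1 mM. Compound: 10 doses, top 100 µM. Incubation: 90 min reaction, room temperature. Detection: fluorescence, ex 370 nm, em 460 nm. Repeats: each concentration tested in triplicate.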

Row | Compound | IC50 [µM]
1 | O=C1OCCN1CCc1nc(-c2ccc(O)c(O)c2)cs1 | 37
2 | Oc1ccc(CCN2CCc3ccccc3C2)cc1O | 58.6
3 | Nc1cc(C(=O)c2ccccc2)ccc1O | 31.4
4 | O=c1ccc2cc(O)c(O)cc2o1 | 35.3
5 | Cc1nc(NCCc2ccc(O)c(O)c2)c2c3c(sc2n1)CCC3 | 25.3
6 | CCOc1cccc(-c2nc(-c3ccc(O)c(O)c3)cs2)c1 | 23.5
7 | Oc1ccc(CCNc2ccc3ccccc3c2)cc1O | 39.7
8 | Cc1ccc(-c2nc(-c3ccc(O)c(O)c3)cs2)cc1 | 21.1
9 | CC(C)(C)C(=O)OCc1nc(-c2ccc(O)c(O)c2)cs1 | 29.4
10 | Oc1ccc(-c2csc(Cc3cc4ccccc4[nH]3)n2)cc1O | 22
11 | Oc1ccc(CCNc2cccc3ccccc23)cc1O | 26.9
12 | O=S1(=O)c2ccccc2-c2cc(-c3nc(-c4ccc(O)c(O)c4)[nH]c3-c3ccccc3)ccc21 | 20
13 | O=c1cc(CN2CCN(Cc3ccccc3)CC2)c2ccc(O)c(O)c2o1 | 94
14 | Oc1ccc(CCNc2cncc3ccccc23)cc1O | 26.6
15 | CN(CCc1ccc(O)c(O)c1)c1ccnc2ccccc12 | 18
16 | Oc1ccc(CCNC(c2ccccc2)c2ccccc2)cc1O | 46.8
17 | Cc1c(-c2ccccc2)[nH]c(-c2ccc(O)c(O)c2)[n+]1O | 69.2
18 | CCC(C)c1ccc(N)c(O)c1 (configuration not stated) | 37.6
19 | Oc1ccc(CCNc2c3c(nc4ccccc24)CCCC3)cc1O | 61.8

Same assay, conditions: recombinant PfM17LAP, H-Leu-NHMec fluorogenic cleavage; at 50 µM (top of the series)

Row | Compound | inhibition
20 | O=C(O)CCCCNc1c2ccccc2nc2ccccc12 | inactive
21 | O=C(O)CCCNc1c2ccccc2nc2ccccc12 | inactive

Same assay, conditions: recombinant PfM17LAP, H-Leu-NHMec fluorogenic cleavage; at 100 µM (top of the series)

Row | Compound | inhibition
22 | O=C(c1ccco1)N1CCN(Cc2cc(=O)c(O)co2)CC1 | inactive
23 | Cc1c(OCc2ccccc2)c(=O)ccn1CCNc1c2ccccc2nc2ccccc12 | inactive
24 | O=C(c1ccco1)N1CCN(Cc2cc(=O)c(O)c[nH]2)CC1 | inactive
25 | COc1ccc(CCNc2ccc3ccccc3c2)cc1OC | inactive
26 | COc1ccc(CCN2CCN(C)CC2)cc1OC | inactive
27 | CCC(C)C(=O)Nc1ccccc1O (configuration not stated) | inactive
28 | COc1ccc(CCNc2c3ccccc3nc3ccccc23)cc1OC | inactive
29 | COc1ccc(-c2nc(-c3ccccc3)c(-c3ccccc3)[nH]2)cc1OC | inactive
30 | COc1ccc(CCN(C)c2ccncc2)cc1OC | inactive
31 | COc1ccc(CCC(=O)O)cc1OC | inactive
32 | Oc1ccc(CCNc2c3ccccc3nc3ccccc23)cc1 | inactive
33 | COc1ccc(CCNc2cccc3ccccc23)cc1OC | inactive
34 | COc1ccc(CCCNc2c3ccccc3nc3ccccc23)cc1OC | inactive
35 | COc1cccc(CCNc2c3ccccc3nc3ccccc23)c1 | inactive
36 | COc1ccc(-c2csc(-c3ccccc3)n2)cc1OC | inactive
37 | COc1ccc(CC(=O)O)cc1OC | inactive
38 | NCc1cc2c3c(c(=O)oc2c(O)c1O)CCC3 | inactive
39 | COc1ccc(CCNC2CCN(Cc3ccccc3)CC2)cc1OC | inactive

Row | Compound | inhibition
40 | COc1ccc(CCNc2ccncc2)cc1OC | inactive
41 | COc1ccc(CCNc2ccnc3ccccc23)cc1OC | inactive
42 | COc1ccc(CCNC2CCN(C)CC2)cc1OC | inactive
43 | COc1ccc(CCNc2c3c(nc4ccccc24)CCCC3)cc1OC | inactive
44 | O=C1c2ccc3c4c(ccc(c24)C(=O)N1O)CC3 | inactive
45 | Oc1ccc(CCCNc2c3ccccc3nc3ccccc23)cc1O | inactive
46 | COc1ccc(CCN(C)CCc2ccccc2)cc1OC | inactive
47 | COc1ccc2c(c1)C(=O)C(N)CC2 (configuration not stated) | inactive
48 | COc1ccc(CCN2CCc3ccccc3C2)cc1OC | inactive
49 | O=c1cc(CO)oc(CN2CCCCC2)c1O | inactive
50 | COc1ccc(-c2csc(-c3ccccc3OC)n2)cc1OC | inactive
51 | COc1ccc(CNc2c3ccccc3nc3ccccc23)cc1OC | inactive
52 | CCC(C)C(=O)Nc1ccccc1N (configuration not stated) | inactive
53 | NCCNc1c2ccccc2nc2ccccc12 | inactive
54 | COc1cccc(-c2nc(-c3ccc(OC)c(OC)c3)cs2)c1 | inactive
55 | Cc1c(O)c(=O)ccn1CCNc1c2ccccc2nc2ccccc12 | inactive
56 | COc1ccc(CCN(C)c2ccnc3ccccc23)cc1OC | inactive
57 | COc1ccc(CCNc2cncc3ccccc23)cc1OC | inactive
